# Test results from ChEMBL document CHEMBL5724801, “EUbOPEN Chemogenomics Library - Multiplex” (2024).
# Several values for one entry are separate records, joined by “and”; a condition that tells them apart may be missing. Equal entries are not always repeated.
# Tested on: U2OS
# Test: Multiplex assay against U2OS
# Type: toxicity, cell-based
# Conditions: human
# Method in brief: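 Values for tubulin, mitochondrial-mass and membrane-permeability phenotypes are per cents of cells with healthy nuclei. These cells were identified by CellPathfinder machine-learning gating of live cells that had been stained at seeding with Hoechst33342, BioTracker Green Microtubule Cytoskeleton Dye, MitoTracker Red and Annexin V Alexa Fluor 680 and imaged on a CQ1 microscope at 37°C and 5% CO2 after compound addition. The gating first set Hoechst high-intensity objects apart from normal cells, then split normal cells into healthy, pyknosed or fragmented nuclei, and pyknosed cells into mitotic or apoptotic.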
# [1] = 12 h, 1 µM, compound concentration 1 uM
# [2] = 12 h, 10 µM, compound concentration 10 uM
# [3] = 24 h, 1 µM, compound concentration 1 uM
# [4] = 24 h, 10 µM, compound concentration 10 uM
# [5] = 48 h, 1 µM, compound concentration 1 uM
# [6] = 48 h, 10 µM, compound concentration 10 uM
compound,measurement,setting,value
O=c1cccc2n1C[C@@H]1CNC[C@H]2C1 [CYTISINICLINE],Population Apoptotic (%),[1],31.43% and 36.84%
same,Population Fragmented Nuclei (%),[1],0.94% and 1.67%
same,Population Healthy Nuclei (%),[1],90.87% and 87.78%
same,Population Hoechst High Intensity Objects (%),[1],0%
same,Population Membrane Permeable-Phenotype (%),[1],1.29% and 1.9%
same,Population Mitochondria Different-Phenotype (%),[1],0% and 5.06%
same,Population Mitotic Cells (%),[1],68.57% and 63.16%
same,Population Normal (%),[1],100%
same,Population Pyknosed Nuclei (%),[1],8.2% and 10.56%
same,Population Tubulin-Different-Phenotype (%),[1],1.29% and 0%
same,Total Cell Count,[1],427 and 180
same,Population Apoptotic (%),[2],50%
same,Population Fragmented Nuclei (%),[2],0.98% and 7.59%
same,Population Healthy Nuclei (%),[2],90.71% and 82.28%
same,Population Hoechst High Intensity Objects (%),[2],0%
same,Population Membrane Permeable-Phenotype (%),[2],1.35% and 0.77%
same,Population Mitochondria Different-Phenotype (%),[2],0% and 6.92%
same,Population Mitotic Cells (%),[2],50%
same,Population Normal (%),[2],100%
same,Population Pyknosed Nuclei (%),[2],8.31% and 10.13%
same,Population Tubulin-Different-Phenotype (%),[2],1.62% and 1.54%
same,Total Cell Count,[2],409 and 158
same,Population Apoptotic (%),[3],30.23% and 40%
same,Population Fragmented Nuclei (%),[3],2.82% and 2.92%
same,Population Healthy Nuclei (%),[3],89.59% and 86.67%
same,Population Hoechst High Intensity Objects (%),[3],0%
same,Population Membrane Permeable-Phenotype (%),[3],1.18% and 2.4%
same,Population Mitochondria Different-Phenotype (%),[3],0% and 2.4%
same,Population Mitotic Cells (%),[3],69.77% and 60%
same,Population Normal (%),[3],100%
same,Population Pyknosed Nuclei (%),[3],7.58% and 10.42%
same,Population Tubulin-Different-Phenotype (%),[3],0.59% and 0.96%
same,Total Cell Count,[3],567 and 240
same,Population Apoptotic (%),[4],32.61% and 45%
same,Population Fragmented Nuclei (%),[4],0.88% and 4.81%
same,Population Healthy Nuclei (%),[4],91.01% and 85.58%
same,Population Hoechst High Intensity Objects (%),[4],0.18% and 0%
same,Population Membrane Permeable-Phenotype (%),[4],0.97% and 1.69%
same,Population Mitochondria Different-Phenotype (%),[4],0% and 3.37%
same,Population Mitotic Cells (%),[4],67.39% and 55%
same,Population Normal (%),[4],99.82% and 100%
same,Population Pyknosed Nuclei (%),[4],8.11% and 9.62%
same,Population Tubulin-Different-Phenotype (%),[4],2.13% and 1.69%
same,Total Cell Count,[4],568 and 208
same,Population Apoptotic (%),[5],42.86% and 41.18%
same,Population Fragmented Nuclei (%),[5],3.85% and 0.73%
same,Population Healthy Nuclei (%),[5],89.27% and 86.8%
same,Population Hoechst High Intensity Objects (%),[5],0% and 0.49%
same,Population Membrane Permeable-Phenotype (%),[5],0.8% and 1.41%
same,Population Mitochondria Different-Phenotype (%),[5],0.1% and 3.1%
same,Population Mitotic Cells (%),[5],57.14% and 58.82%
same,Population Normal (%),[5],100% and 99.51%
same,Population Pyknosed Nuclei (%),[5],6.89% and 12.47%
same,Population Tubulin-Different-Phenotype (%),[5],0.6% and 0.56%
same,Total Cell Count,[5],1118 and 411
same,Population Apoptotic (%),[6],42.39% and 63.89%
same,Population Fragmented Nuclei (%),[6],3.71% and 1.13%
same,Population Healthy Nuclei (%),[6],87.55% and 88.7%
same,Population Hoechst High Intensity Objects (%),[6],0%
same,Population Membrane Permeable-Phenotype (%),[6],0.65% and 2.23%
same,Population Mitochondria Different-Phenotype (%),[6],0.11% and 0.96%
same,Population Mitotic Cells (%),[6],57.61% and 36.11%
same,Population Normal (%),[6],100%
same,Population Pyknosed Nuclei (%),[6],8.75% and 10.17%
same,Population Tubulin-Different-Phenotype (%),[6],1.19% and 0.64%
same,Total Cell Count,[6],1052 and 354
C[C@@H]1C[C@H]2[C@@H]3CCC4=CC(=O)C=C[C@]4(C)[C@@]3(F)[C@@H](O)C[C@]2(C)[C@@]1(O)C(=O)CO [DEXAMETHASONE],Population Apoptotic (%),[1],77% and 80%
same,Population Fragmented Nuclei (%),[1],21% and 20%
same,Population Healthy Nuclei (%),[1],70% and 75%
same,Population Hoechst High Intensity Objects (%),[1],2% and 0%
same,Population Membrane Permeable-Phenotype (%),[1],2% and 4%
same,Population Mitochondria Different-Phenotype (%),[1],0% and 1%
same,Population Mitotic Cells (%),[1],22% and 20%
same,Population Normal (%),[1],97% and 99%
same,Population Pyknosed Nuclei (%),[1],7% and 4%
same,Population Tubulin-Different-Phenotype (%),[1],1% and 3%
same,Total Cell Count,[1],238 and 124
same,Population Apoptotic (%),[2],80% and 84%
same,Population Fragmented Nuclei (%),[2],20% and 16%
same,Population Healthy Nuclei (%),[2],69% and 76%
same,Population Hoechst High Intensity Objects (%),[2],2% and 0%
same,Population Membrane Permeable-Phenotype (%),[2],6% and 7%
same,Population Mitochondria Different-Phenotype (%),[2],1% and 2%
same,Population Mitotic Cells (%),[2],19% and 15%
same,Population Normal (%),[2],97% and 100%
same,Population Pyknosed Nuclei (%),[2],9% and 7%
same,Population Tubulin-Different-Phenotype (%),[2],2% and 3%
same,Total Cell Count,[2],319
same,Population Apoptotic (%),[3],96% and 90%
same,Population Fragmented Nuclei (%),[3],19% and 18%
same,Population Healthy Nuclei (%),[3],71% and 73%
same,Population Hoechst High Intensity Objects (%),[3],2%
same,Population Membrane Permeable-Phenotype (%),[3],4% and 6%
same,Population Mitochondria Different-Phenotype (%),[3],2% and 0%
same,Population Mitotic Cells (%),[3],4% and 9%
same,Population Normal (%),[3],97%
same,Population Pyknosed Nuclei (%),[3],8% and 7%
same,Population Tubulin-Different-Phenotype (%),[3],2% and 4%
same,Total Cell Count,[3],288
same,Population Apoptotic (%),[4],82% and 75%
same,Population Fragmented Nuclei (%),[4],17% and 14%
same,Population Healthy Nuclei (%),[4],74% and 79%
same,Population Hoechst High Intensity Objects (%),[4],1% and 0%
same,Population Membrane Permeable-Phenotype (%),[4],6%
same,Population Mitochondria Different-Phenotype (%),[4],0% and 2%
same,Population Mitotic Cells (%),[4],17% and 25%
same,Population Normal (%),[4],98% and 99%
same,Population Pyknosed Nuclei (%),[4],7% and 5%
same,Population Tubulin-Different-Phenotype (%),[4],2%
same,Total Cell Count,[4],378 and 219
same,Population Apoptotic (%),[5],84% and 71%
same,Population Fragmented Nuclei (%),[5],20% and 17%
same,Population Healthy Nuclei (%),[5],72% and 74%
same,Population Hoechst High Intensity Objects (%),[5],1% and 2%
same,Population Membrane Permeable-Phenotype (%),[5],1% and 3%
same,Population Mitochondria Different-Phenotype (%),[5],1% and 3%
same,Population Mitotic Cells (%),[5],16% and 28%
same,Population Normal (%),[5],98% and 97%
same,Population Pyknosed Nuclei (%),[5],6% and 7%
same,Population Tubulin-Different-Phenotype (%),[5],0% and 4%
same,Total Cell Count,[5],391 and 186
same,Population Apoptotic (%),[6],92% and 86%
same,Population Fragmented Nuclei (%),[6],14% and 16%
same,Population Healthy Nuclei (%),[6],77% and 76%
same,Population Hoechst High Intensity Objects (%),[6],2%
same,Population Membrane Permeable-Phenotype (%),[6],4% and 5%
same,Population Mitochondria Different-Phenotype (%),[6],1% and 0%
same,Population Mitotic Cells (%),[6],7% and 13%
same,Population Normal (%),[6],97%
same,Population Pyknosed Nuclei (%),[6],8% and 7%
same,Population Tubulin-Different-Phenotype (%),[6],1%
same,Total Cell Count,[6],497 and 294
